ChEMBL document CHEMBL1145950, “2-arylureidobenzoic acids: selective noncompetitive antagonists for the homomeric kainate receptor subtype GluR5” (J Med Chem, 2003)

Columns and labels:
[1] = target: T1, Glutamate receptor ionotropic, kainate 1 (Homo sapiens, UniProt P39086); test: In vitro inhibitory activity against human ionotropic glutamate receptor ionotropic kainate 1 (GluR-5) expressed in HEK293 cells.; type: cell-based
[2] = target: T1, Glutamate receptor ionotropic, kainate 1; test: Binding inhibition of compound against Ionotropic glutamate receptor ionotropic kainate 1 (GluR5) using [3H]ATPA as radioligand
Procedure, shortened: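 GluR5-expressing HEK293 cell membranes (washed in 50 mM Tris-HCl pH 7.1, prepared at 0-4 °C) incubated with 3 nM [3H]ATPA, 46-84 µg protein/assay, 60 min at 2 °C; test compounds at 3-30 µM. Nonspecific binding defined with 0.6 mM Glu; rapid filtration, liquid scintillation counting. At least three separate experiments.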

[3] = system: Mus musculus; test: ATPA induced rigidity in mice was determined after 30 minutes of administration; type: functional
Procedure, shortened: (§1)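 Female NMRI mice, 20-25 g. Test substance given intravenously, n = 8 per dose, 5 or 30 min before ATPA (30 mg/kg i.v.; 3 mg/mL in saline, pH 7). Rigidity scored every 5 min over 30 min after ATPA, as percent of rigid mice over time.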

[4] = system: Mus musculus; test: ATPA induced rigidity in mice was determined after 5 minutes of administration; type: functional; procedure, shortened: as §1
[5] = target: Glutamate receptor ionotropic, kainate 2 (Homo sapiens, UniProt Q13002); test: In vitro inhibitory activity against Ionotropic glutamate receptor ionotropic kainate 2 (GluR-6) of HEK293 cells in FLIPR assay; type: cell-based
Procedure, shortened: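 Human GluR6 stably expressed in HEK293, plated 24 h before assay. Cells loaded with 2 µM Fluo-4-AM for 60 min at room temperature, washed into Na+-free Ringer, pH 7.4. Compound preincubated 1.5 min, then 0.2 µM domoate added (final). Inhibition of the FLIPR Ca2+ fluorescence rise (ex 488, em 510-570 nm) was measured; IC50 from ≥3 experiments.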

[6] = target: Glutamate receptor 2 (Rattus norvegicus) (UniProt P19491); test: In vitro inhibitory activity against Ionotropic glutamate receptor AMPA 2 of HEK293 cells in FLIPR assay
[7] = target: Glutamate receptor 3 (Rattus norvegicus) (UniProt P19492); test: In vitro inhibitory activity against Ionotropic glutamate receptor AMPA 3 of HEK293 cells in FLIPR assay
[8] = target: Glutamate receptor 4 (Rattus norvegicus) (UniProt P19493); test: In vitro inhibitory activity against Ionotropic glutamate receptor AMPA 4 of HEK293 cells in FLIPR assay
[9] = target: Glutamate receptor 1 (Rattus norvegicus) (UniProt P19490); test: In vitro inhibitory activity against Ionotropic glutamate receptor AMPA 1 of HEK293 cells in FLIPR assay
Chain of Glutamate receptor 1 (Rattus norvegicus) (P19490 whole entry, looked up): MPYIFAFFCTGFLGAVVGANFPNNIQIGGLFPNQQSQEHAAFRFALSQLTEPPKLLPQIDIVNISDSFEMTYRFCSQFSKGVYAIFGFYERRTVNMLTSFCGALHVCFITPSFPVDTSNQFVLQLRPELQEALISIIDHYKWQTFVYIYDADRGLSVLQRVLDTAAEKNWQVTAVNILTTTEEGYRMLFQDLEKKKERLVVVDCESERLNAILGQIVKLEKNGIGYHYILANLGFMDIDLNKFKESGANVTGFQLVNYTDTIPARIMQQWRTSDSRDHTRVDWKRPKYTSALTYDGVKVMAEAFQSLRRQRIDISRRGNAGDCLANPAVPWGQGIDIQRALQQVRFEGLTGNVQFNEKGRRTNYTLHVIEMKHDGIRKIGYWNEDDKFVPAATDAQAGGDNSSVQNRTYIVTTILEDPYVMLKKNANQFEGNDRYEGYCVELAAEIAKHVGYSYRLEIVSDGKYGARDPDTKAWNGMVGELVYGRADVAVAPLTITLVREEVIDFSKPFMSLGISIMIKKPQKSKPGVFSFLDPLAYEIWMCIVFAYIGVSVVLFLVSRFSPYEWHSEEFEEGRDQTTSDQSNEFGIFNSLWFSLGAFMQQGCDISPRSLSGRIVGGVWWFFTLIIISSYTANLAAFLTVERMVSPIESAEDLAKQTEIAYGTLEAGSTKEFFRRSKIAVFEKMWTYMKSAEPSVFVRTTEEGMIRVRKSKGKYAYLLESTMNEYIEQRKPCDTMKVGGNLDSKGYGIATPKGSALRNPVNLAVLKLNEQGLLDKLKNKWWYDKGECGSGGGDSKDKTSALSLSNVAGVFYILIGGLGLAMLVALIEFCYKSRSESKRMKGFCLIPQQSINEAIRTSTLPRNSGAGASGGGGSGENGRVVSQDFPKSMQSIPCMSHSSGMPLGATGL

T1 sequence (P39086 whole entry): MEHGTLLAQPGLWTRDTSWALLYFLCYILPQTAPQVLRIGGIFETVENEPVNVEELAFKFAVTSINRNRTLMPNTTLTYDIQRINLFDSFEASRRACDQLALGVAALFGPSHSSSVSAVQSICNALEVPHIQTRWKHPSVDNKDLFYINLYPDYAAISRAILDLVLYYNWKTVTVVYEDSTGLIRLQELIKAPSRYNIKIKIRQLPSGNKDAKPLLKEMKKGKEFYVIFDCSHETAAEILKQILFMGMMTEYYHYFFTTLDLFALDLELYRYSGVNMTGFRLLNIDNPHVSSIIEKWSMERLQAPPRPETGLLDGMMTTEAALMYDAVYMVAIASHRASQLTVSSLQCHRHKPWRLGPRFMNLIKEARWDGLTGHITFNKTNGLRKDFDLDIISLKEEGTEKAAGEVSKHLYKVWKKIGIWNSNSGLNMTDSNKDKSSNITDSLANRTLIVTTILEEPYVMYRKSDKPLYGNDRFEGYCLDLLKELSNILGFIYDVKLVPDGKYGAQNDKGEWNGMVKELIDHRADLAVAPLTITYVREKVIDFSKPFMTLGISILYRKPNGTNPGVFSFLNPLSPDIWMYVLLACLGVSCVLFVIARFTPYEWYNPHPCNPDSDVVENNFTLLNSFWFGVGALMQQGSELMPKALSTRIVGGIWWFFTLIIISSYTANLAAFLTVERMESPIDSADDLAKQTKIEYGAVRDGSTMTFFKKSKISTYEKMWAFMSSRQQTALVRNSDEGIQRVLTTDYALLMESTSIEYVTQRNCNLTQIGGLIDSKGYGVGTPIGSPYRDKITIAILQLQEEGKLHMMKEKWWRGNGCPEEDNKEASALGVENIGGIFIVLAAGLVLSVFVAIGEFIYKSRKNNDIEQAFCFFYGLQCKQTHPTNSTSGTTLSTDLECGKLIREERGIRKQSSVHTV
Chain of Glutamate receptor ionotropic, kainate 2 (Q13002 whole entry): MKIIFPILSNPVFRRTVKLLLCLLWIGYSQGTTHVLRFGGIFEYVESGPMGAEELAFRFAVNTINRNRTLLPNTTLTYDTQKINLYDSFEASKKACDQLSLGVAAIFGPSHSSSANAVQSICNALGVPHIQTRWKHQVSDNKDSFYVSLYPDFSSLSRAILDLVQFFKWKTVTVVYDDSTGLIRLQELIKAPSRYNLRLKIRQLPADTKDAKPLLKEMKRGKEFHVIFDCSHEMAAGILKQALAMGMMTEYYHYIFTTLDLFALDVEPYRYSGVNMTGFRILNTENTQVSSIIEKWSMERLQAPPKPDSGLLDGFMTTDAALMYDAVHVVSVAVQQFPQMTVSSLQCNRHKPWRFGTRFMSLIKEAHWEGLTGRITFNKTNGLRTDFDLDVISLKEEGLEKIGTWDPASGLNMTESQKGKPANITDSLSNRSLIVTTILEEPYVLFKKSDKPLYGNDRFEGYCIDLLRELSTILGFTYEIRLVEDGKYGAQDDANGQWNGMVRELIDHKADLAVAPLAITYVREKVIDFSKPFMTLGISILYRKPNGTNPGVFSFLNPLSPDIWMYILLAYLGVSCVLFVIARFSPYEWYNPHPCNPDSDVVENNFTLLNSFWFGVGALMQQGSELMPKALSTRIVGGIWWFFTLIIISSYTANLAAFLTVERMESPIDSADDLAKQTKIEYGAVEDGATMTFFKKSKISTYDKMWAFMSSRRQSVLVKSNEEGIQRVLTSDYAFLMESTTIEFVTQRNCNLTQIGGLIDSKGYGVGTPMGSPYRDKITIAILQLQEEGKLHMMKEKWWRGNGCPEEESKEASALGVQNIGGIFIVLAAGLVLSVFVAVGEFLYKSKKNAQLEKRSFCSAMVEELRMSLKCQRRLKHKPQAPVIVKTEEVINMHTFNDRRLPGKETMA
Chain of Glutamate receptor 4 (Rattus norvegicus) (P19493 whole entry, looked up): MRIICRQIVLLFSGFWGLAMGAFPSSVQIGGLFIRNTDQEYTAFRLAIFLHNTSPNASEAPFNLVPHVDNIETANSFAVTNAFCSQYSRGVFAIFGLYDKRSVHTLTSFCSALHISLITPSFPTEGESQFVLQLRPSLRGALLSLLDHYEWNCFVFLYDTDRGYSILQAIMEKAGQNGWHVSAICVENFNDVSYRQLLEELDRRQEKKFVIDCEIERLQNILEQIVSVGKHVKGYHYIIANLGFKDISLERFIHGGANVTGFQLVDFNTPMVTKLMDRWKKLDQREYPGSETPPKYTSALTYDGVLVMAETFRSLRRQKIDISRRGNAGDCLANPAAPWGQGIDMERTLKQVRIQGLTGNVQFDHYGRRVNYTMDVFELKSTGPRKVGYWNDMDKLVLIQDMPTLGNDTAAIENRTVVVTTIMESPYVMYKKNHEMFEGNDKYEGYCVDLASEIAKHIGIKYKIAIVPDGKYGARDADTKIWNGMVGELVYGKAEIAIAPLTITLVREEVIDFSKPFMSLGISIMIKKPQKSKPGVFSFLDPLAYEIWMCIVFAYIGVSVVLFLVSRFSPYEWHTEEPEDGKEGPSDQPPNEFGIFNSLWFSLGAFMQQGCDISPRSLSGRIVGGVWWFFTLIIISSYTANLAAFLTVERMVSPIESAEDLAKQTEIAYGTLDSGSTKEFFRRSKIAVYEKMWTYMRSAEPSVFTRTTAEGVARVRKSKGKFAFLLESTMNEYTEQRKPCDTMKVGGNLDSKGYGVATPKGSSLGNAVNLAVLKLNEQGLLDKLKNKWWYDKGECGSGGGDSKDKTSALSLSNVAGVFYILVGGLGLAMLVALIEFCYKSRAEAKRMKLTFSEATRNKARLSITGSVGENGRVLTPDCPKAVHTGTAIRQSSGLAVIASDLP
Chain of Glutamate receptor 3 (Rattus norvegicus) (P19492 whole entry, looked up): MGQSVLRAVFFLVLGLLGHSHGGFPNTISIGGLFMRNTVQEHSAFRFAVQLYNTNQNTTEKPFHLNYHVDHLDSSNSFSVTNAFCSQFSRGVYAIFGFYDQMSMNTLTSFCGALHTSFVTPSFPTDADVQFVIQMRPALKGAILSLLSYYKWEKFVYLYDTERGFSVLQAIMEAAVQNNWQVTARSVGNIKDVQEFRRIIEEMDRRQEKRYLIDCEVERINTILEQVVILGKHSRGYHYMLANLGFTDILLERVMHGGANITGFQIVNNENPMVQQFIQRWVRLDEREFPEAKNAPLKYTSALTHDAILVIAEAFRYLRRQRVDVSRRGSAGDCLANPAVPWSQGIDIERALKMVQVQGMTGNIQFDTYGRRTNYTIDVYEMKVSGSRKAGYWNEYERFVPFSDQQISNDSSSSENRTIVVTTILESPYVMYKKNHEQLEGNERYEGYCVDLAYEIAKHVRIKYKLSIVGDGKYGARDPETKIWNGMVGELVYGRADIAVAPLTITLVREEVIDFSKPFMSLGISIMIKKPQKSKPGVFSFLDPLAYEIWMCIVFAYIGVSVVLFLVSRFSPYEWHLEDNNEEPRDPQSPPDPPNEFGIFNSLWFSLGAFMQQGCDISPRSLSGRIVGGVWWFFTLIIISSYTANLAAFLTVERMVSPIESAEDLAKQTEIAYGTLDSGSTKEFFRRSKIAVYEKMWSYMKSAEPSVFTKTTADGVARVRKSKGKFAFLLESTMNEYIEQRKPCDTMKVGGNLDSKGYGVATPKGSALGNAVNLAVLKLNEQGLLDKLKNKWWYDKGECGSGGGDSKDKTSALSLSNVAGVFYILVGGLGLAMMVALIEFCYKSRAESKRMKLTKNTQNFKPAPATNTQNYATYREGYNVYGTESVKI

Row | SMILES | IC50 [1] [µM] | other results
1 | COc1cccc(NC(=O)Nc2cc(Cl)ccc2C(=O)O)c1 | 3.7 | –
2 | COc1ccc(NC(=O)Nc2cc(Cl)ccc2C(=O)O)cc1 | 10 | –
3 | O=C(Nc1cc(Cl)ccc1C(=O)O)NC1CCCCC1 | > 100 | –
4 | Cc1cccc(NC(=O)Nc2cccc(C(F)(F)F)c2)c1C(=O)O | > 100 | –
5 | O=C(Nc1ccc(Cl)cc1)Nc1cc(Cl)ccc1C(=O)O | 3.1 | –
6 | O=C(Nc1ccccc1Cl)Nc1cc(Cl)ccc1C(=O)O | 4.7 | –
7 | O=C(Nc1ccncc1)Nc1cc(Cl)ccc1C(=O)O | 88 | –
8 | O=C(Nc1cccc(I)c1)Nc1cc(Cl)ccc1C(=O)O | 2.2 | –
9 | O=C(Nc1cccc(C(F)(F)F)c1)Nc1cc(Cl)ccc1C(=O)O | 5 | –
10 | O=C(Nc1cccc(Br)c1)Nc1cc(Cl)ccc1C(=O)O | 4.8 | IC50 [2]: > 30 µM; ED50 ([3]; Mus musculus, 0.5 h): 24 mg/kg; ED50 ([4]; Mus musculus, 5 min): 4 mg/kg; IC50 [5]: 28 µM; IC50 [6]: > 100 µM; IC50 [7]: > 100 µM; IC50 [8]: > 100 µM; IC50 [9]: > 100 µM
11 | O=C(Nc1cc(Cl)ccc1C(=O)O)Nc1ccccc1-c1ccccc1 | > 10 | –
12 | Cc1ccc(NC(=O)Nc2cccc(C(F)(F)F)c2)c(C(=O)O)c1 | > 100 | –
13 | O=C(Nc1ccc(Br)cc1)Nc1cc(Cl)ccc1C(=O)O | 2.2 | –
14 | O=C(Nc1ccc2cc3ccccc3cc2c1)Nc1cc(Cl)ccc1C(=O)O | > 30 | –
15 | O=C(Nc1ccccc1I)Nc1cc(Cl)ccc1C(=O)O | 5 | –
16 | O=C(Nc1ccc(I)cc1)Nc1cc(Cl)ccc1C(=O)O | 4.7 | –
17 | O=C(Nc1ccccc1Br)Nc1cc(Cl)ccc1C(=O)O | 4.5 | –
18 | O=C(Nc1ccccc1)Nc1cc(Cl)ccc1C(=O)O | 10 | –
19 | O=C(Nc1cc(Cl)ccc1C(=O)O)Nc1ccccc1C(F)(F)F | 4.5 | –
20 | O=C(Nc1cc(Cl)ccc1C(=O)O)Nc1cccc2ccccc12 | 9.4 | –
21 | Cc1cccc(C(=O)O)c1NC(=O)Nc1cccc(C(F)(F)F)c1 | > 100 | –
22 | O=C(Nc1cc(NC(=O)c2ccccc2)c(C(=O)O)cc1C(=O)O)c1ccccc1 | 1.6 | –
23 | O=C(Nc1cccc(F)c1)Nc1cc(Cl)ccc1C(=O)O | 7.6 | –
24 | O=C(Nc1ccccc1)Nc1ccccc1C(=O)O | > 100 | –
25 | O=C(Nc1cccc(C(F)(F)F)c1)Nc1cc(F)ccc1C(=O)O | 10 | –
26 | O=C(Nc1ccc2ccccc2c1)Nc1cc(Cl)ccc1C(=O)O | 1.2 | IC50 [2]: > 30 µM; ED50 [3]: > 30 mg/kg; ED50 [4]: > 30 mg/kg; IC50 [5]: 62 µM; IC50 [7]: > 100 µM; IC50 [8]: > 100 µM; IC50 [9]: > 100 µM
27 | O=C(Nc1cccc(C(F)(F)F)c1)Nc1cc(Br)ccc1C(=O)O | 6.1 | –
28 | O=C(Nc1cc2ccccc2[nH]1)Nc1cc(Cl)ccc1C(=O)O | 1.2 | –
29 | O=C(Nc1ccc2c(c1)OCO2)Nc1cc(Cl)ccc1C(=O)O | 3.6 | –
30 | O=C(Nc1ccc(C(F)(F)F)cc1)Nc1cc(Cl)ccc1C(=O)O | 4.8 | –
